Calls of active or inactive are those of the source. No cut-off for these calls is given here.

One series deals with Gastric gland. Kind of series: Inhibition of acid secretion in rabbit intact gastric glands assessed as […] accumulation. Type of series: functional, tissue-based. The following applies: Oryctolagus cuniculus. The method in brief:
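Isolated gastric glands in Krebs-Henseleit with 2 mg/mL rabbit serum albumin and 2 mg/mL glucose. Incubated 30 min at 37 °C, shaking, with 0.125 µM 14C-aminopyrine at pH 7.4, stimulated by 1 mM dibutyryl cAMP, inhibitor 3 nM-100 µM. Stopped by centrifugation. Accumulation taken from pellet/supernatant radioactivity ratio. IC50 from fitted inhibition equation.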

Series [1] in a line: Dissociation constant, pKa of the compound. Format: physicochemical. In outline:
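Potentiometric cosolvent titration in 0.15 mol/L KCl, pH 2.0-11.0, 25 °C, methanol as cosolvent in varying portions; titrants 0.5 mol/L KOH and HCl.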

For series [2], the system named is Rattus norvegicus. Description: Inhibition of pentagastrin-stimulated acid secretion in perfused Ghosh Schild rat stomach at 1 umol/kg, intraduodenal. Further details: scale not given: the % may be the effect or the level left. Type of series: functional. The method in brief: (§1)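 Anaesthetised rat with perfused stomach: 37 °C saline at 0.5 mL/min. Effluent titrated to pH 7 with 0.01 N NaOH in 15-min fractions. Secretion driven by continuous iv pentagastrin, 1 µg/kg (1.65 mL/h). Compound given intraduodenally in 2.5 mL/kg volume 60 min after infusion start. Body temperature held at 37.8-38 °C.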

Series [3] can be described thus: Inhibition of H+/K+ ATPase in hog gastric mucosa. Format: tissue-based, Sus scrofa. In outline: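 Hog gastric mucosa H+/K+-ATPase (0.5-1 µg/100 µL, with nigericin 1:1) in 4 mM Pipes/8 mM Tris pH 7.4, 0.25 M sucrose, 1 mM MgCl2, stimulated by 1 mM KCl. Compound 1e-4 to 1e-9 M final from DMSO stocks. Started with 1 mM Na-ATP, 30 min room temperature. Phosphate read by malachite green at 680 nm after 15 min.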

Series [4] in a line: Distribution coefficient, log D of the compound. Type of series: physicochemical. The following applies: octanol/water. In outline:
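Distribution between 1-octanol and aqueous KCl measured by potentiometric titration over pH 2.0-11.0 at 25 °C.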

In series [5] the test system is Rattus norvegicus. Kind of series: Inhibition of pentagastrin-stimulated acid secretion in intraduodenally dosed perfused Ghosh Schild rat stomach. Type of series: functional. The following applies: intraduodenal. The method in brief: as §1

Consider `Cc1nc2c3c(c(C(=O)N4CC4)cn2c1C)CCC(c1ccccc1)O3` (racemic), for which, in the series with Gastric gland, the half-maximal inhibitory concentration (IC50) is 398 nM. This compound had a pKa in series [1] of 6.63. The same compound registered an Activity in the series on Rattus norvegicus [2] of 35%. In addition, in series [3], the negative-log IC50 (pIC50) worked out at 5.3. The compound further registered a logD in series [4] of 2.9.
Regarding `Cc1nc2c3c(c(C(=O)N4CCCC4)cn2c1C)CCC(c1ccccc1)O3` (racemic), the IC50 in the series on Gastric gland was 316 nM. Moreover, the pKa in series [1] came to 6.73. This compound displayed an Activity with Rattus norvegicus [2] of 47%. The compound further returned a pIC50 in series [3] of 5.8. This compound showed a pH-dependent lipophilicity (logD) in series [4] of 2.83.
With `Cc1nc2c3c(c(C(=O)Nc4ccccc4)cn2c1C)CCC(c1ccccc1)O3` (racemic), in the series on Gastric gland, the IC50 is 251 nM. In series [1], this compound displayed a pKa of 6.59. In series [3], this compound came in with a pIC50 of 5.5. Further, it took a dose of 0.3 µmol/kg to reach the 50% effect level in the series on Rattus norvegicus [5] (ED50). The compound further gave a logD in series [4] of 5.
As for `Cc1nc2c3c(c(C(=O)N(C)C)cn2c1C)CCC(c1ccc(F)cc1)O3` (racemic), in the series on Gastric gland, the IC50 was 398 nM. In series [1], the pKa was determined as 6.74. The compound also had a negative logarithm of the IC50 (pIC50) in series [3] of 6.2. This compound also came in with a median effective dose (ED50) with Rattus norvegicus [5] of 0.35 µmol/kg. In series [4], this compound displayed a logD of 2.78.
On to `Cc1nc2c3c(c(C(=O)N(C)C)cn2c1C)CCC(c1cccs1)O3` (racemic), for which the half-maximal inhibitory concentration (IC50) with Gastric gland is 631 nM. This compound had a pKa in series [1] of 6.64. This compound also had an Activity in the series on Rattus norvegicus [2] of 46%. Also, in series [3], the negative logarithm of the IC50 (pIC50) is on record as 5.3. The pH-dependent lipophilicity (logD) in series [4] came out at 2.05.
`CCOc1ccc(NC(=O)c2cn3c(C)c(C)nc3c3c2CCC(c2ccccc2)O3)cc1` (racemic): the IC50 with Gastric gland was 200 nM. The pKa in series [1] is 6.57. The Activity in the series with Rattus norvegicus [2] is given as 33%. Further, the pIC50 in series [3] is > 6. The compound further came in with a log distribution coefficient (logD) in series [4] of 4.3.
Take `Cc1nc2c3c(c(C(=O)N(C)C)cn2c1Br)CCC(c1ccccc1)O3` (racemic): the half-inhibitory concentration (IC50) in the series with Gastric gland is 12600 nM. Moreover, the pKa in series [1] was determined as 4.68. In series [3], this compound yielded a pIC50 of 4.9. This compound had an ED50 in the series with Rattus norvegicus [5] of 1 µmol/kg. In series [4], this compound registered a logD of 3.2.
Consider `CON(C)C(=O)c1cn2c(C)c(C)nc2c2c1CCC(c1ccccc1)O2` (racemic), for which the 50% inhibitory concentration (IC50) in the series with Gastric gland is 398 nM. Besides, the pKa in series [1] is 6.49. The compound further displayed a negative logarithm of the IC50 (pIC50) in series [3] of 5.8. In the series on Rattus norvegicus [5], this compound registered a 50% effective dose (ED50) of 0.4 µmol/kg. In addition, the logD in series [4] worked out at 2.6.
Regarding `Cc1nc2c3c(c(C(=O)N(C)C)cn2c1C)CCC(c1ccccc1)O3` (racemic), the half-inhibitory concentration (IC50) in the series with Gastric gland was 501 nM. In series [1], this compound had a pKa of 7.15. Also, the pIC50 in series [3] stood at 5.8. The compound also registered an ED50 in the series on Rattus norvegicus [5] of 0.5 µmol/kg. The same compound yielded a logD in series [4] of 2.83.
`CC#CC(=O)c1c(C)nc2c3c(c(C(=O)N(C)C)cn12)CCC(c1ccccc1)O3` (racemic): the result with Gastric gland was inactive. Moreover, the pKa in series [1] amounted to 3.2. The compound also yielded an Activity in the series on Rattus norvegicus [2] of 43%. In series [3], this compound displayed a negative-log IC50 (pIC50) of 6.2. The log distribution coefficient (logD) in series [4] is 3.2.
With `CCN(CC)C(=O)c1cn2c(C)c(C)nc2c2c1CCC(c1ccccc1)O2` (racemic), in the series on Gastric gland, the 50% inhibitory concentration (IC50) was 794 nM. In addition, the pKa in series [1] stood at 6.75. The same compound showed an Activity in the series on Rattus norvegicus [2] of 23%. In addition, the negative logarithm of the IC50 (pIC50) in series [3] is listed as 5.2. Also, the log distribution coefficient (logD) in series [4] amounted to 3.2.
With `Cc1nc2c3c(c(C(N)=O)cn2c1C)CCC(c1ccccc1)O3` (racemic), the IC50 with Gastric gland is 2510 nM. In series [1], this compound yielded a pKa of 6.52. For the same compound, the pIC50 in series [3] stood at 5.9. The same compound came in with an ED50 in the series on Rattus norvegicus [5] of 0.8 µmol/kg. In series [4], this compound registered a logD of 2.53.
In turn, `CC#CC(O)c1c(C)nc2c3c(c(C(=O)N(C)C)cn12)CCC(c1ccccc1)O3` (racemic) returned a pKa in series [1] of 5.58. The Activity with Rattus norvegicus [2] worked out at 22%. Besides, in series [3], the negative-log IC50 (pIC50) was < 4. Also, in series [4], the pH-dependent lipophilicity (logD) was 2.5.
For `Cc1nc2c3c(c(C(=O)N(C)C)cn2c1CN(C)C)CCC(c1ccccc1)O3` (racemic), the pKa in series [1] is 4.09. Further, in the series on Rattus norvegicus [2], the Activity is recorded as 20%. For the same compound, in series [3], the negative logarithm of the IC50 (pIC50) amounted to 5. Moreover, the log distribution coefficient (logD) in series [4] was found to be 1.8.

The values above are taken from ChEMBL document CHEMBL1138298, “Synthesis and evaluation of 7H-8,9-dihydropyrano[2,3-c]imidazo[1,2-a]pyridines as potassium-competitive acid blockers” (J Med Chem, 2007).
